F508del corr = correctors of CFTR F508del function in bronchial epithelial cells; CFBE cells, YFP halide quenching; stimulated with forskolin plus potentiator P3; % fluorescence drop versus neutral controls; activity (quench increase), % at 7.58 µM; actives 0.36% (n = 350,000); AID 720511;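 active = mean added fluorescence quench of at least 8% versus neutral control, with both replicates also reaching 8%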;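 also: cells transiently co-express mutant CFTR-F508del with the halide-sensitive YFP; corrector assay measuring rescue of mutant channel to the surface after 24 h compound exposure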
Ecoli rRNA inh = inhibits bacterial ribosomal RNA function over humanized ribosomes | E. coli WT GFP vs humanized-ribosome RFP mutants, fluorescence, 24 h; stronger effect = lower value; DMSO median 0, no signal -100 | GFP signal change (wild-type ribosome), % (concentration not given with the values) | AID 720706 | actives 1.6% (n = 350,000);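 active = significant combined selectivity score with lowered wild-type GFP, culture density cut under 30%, mutant RFP and density less affected; inactive = any of these conditions unmet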
Cneo AK release = Cryptococcus neoformans lysis via adenylate kinase release; AID 651654; C. neoformans lysis, adenylate kinase release luminescence, 4 h; normalised: neutral wells 0, clomiphene wells 100; actives 0.2% (n = 360,000); lysis activity, % at 15 µM;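 active = mean lysis activity across replicates of at least 80%, whatever share of replicates individually reach that level; inactive = mean lysis activity below 80%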
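Assay system: C. neoformans cells. Amount: yeast cell density of 5 × 10^6 cells/mL. Technique: AK luminescence. Buffer or medium: YPD. Times: static 4 h at 37 °C with compound, 1 h detection. Dosing: single-point compound dose. Read-out: lysis from increased AK signal.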
CaV13 ICDI inh = Primary screen for inhibitors of IQ motif and Ca2+-dependent inactivation inhibitor domain binding in CACNA1D, Förster resonance energy transfer in living cells, … | HEK cells, CFP/YFP FRET ICDI-IQ, plate reader, 10 min; percent FRET-ratio fall versus neutral wells | inhibition, % at 12.3 µM | actives 0.098% (n = 340,000) | AID 743397;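 active = mean replicate inhibition of at least 30% and at least 1% of replicates passing that level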;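 also: 0% = median of the neutral control wells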
An asterisk follows results filed as active; . = no result shown; ! = not active in a repeat. Compounds with a hit are over-represented: about 1.7% of the library has one in this group of screens.

SMILES	F508del corr	Ecoli rRNA inh	Cneo AK release	CaV13 ICDI inh
C[C@@H]1CN([C@@H](C)CO)C(=O)c2cc(NS(=O)(=O)c3cn(C)cn3)ccc2O[C@@H](C)CCCCO[C@H]1CN(C)C	-2	.	98*	.
CC1(C(=O)OCC(=O)Nc2nc(-c3ccc(F)c(F)c3)cs2)CC1(Cl)Cl (stereo not drawn)	0	-28*	-5	-9
Cc1cccc(S(=O)(=O)N2C[C@H]3[C@@H](c4ccccc42)[C@H](CO)N3CC2CCOCC2)c1	-1	-3	6	.
CCOC(=O)c1ccc(NC(=O)Cn2nnc(-c3ccccc3C)n2)cc1	.	.	2	.
O=C1Oc2ccccc2C(=O)/C1=C/N1CCN(c2ccccc2F)CC1	-2	-30*	.	1
C[C@H](CO)N1C[C@H](C)[C@@H](CN(C)Cc2ccc(Oc3ccccc3)cc2)Oc2ccc(NS(=O)(=O)c3cn(C)cn3)cc2CC1=O	0	-35	110*	.
S=C(NCCc1cccc(Cl)c1)NC1CCCCC1	-2	-56	88*	-11
CCOc1ccccc1N1CCN(C(=O)c2ccccc2OCc2c(C)noc2C)CC1	4	-16*	0	-2
C[C@@H]1CN([C@@H](C)CO)C(=O)c2cc(NC(=O)CCC(F)(F)F)ccc2O[C@@H](C)CCCCO[C@H]1CN(C)C(=O)NC1CCCCC1	-2	-2	-1	.
COc1ccc(-c2nc(N)ncc2-c2ccccc2)c(O)c1	4	-3	.	-1
CO[C@@H]1CN(C)C(=O)c2ccc(NC(=O)Nc3ccccc3F)cc2OC[C@@H](C)N(S(=O)(=O)CC(F)(F)F)C[C@H]1C	-1	-2	-12	.
CC(=O)Nc1cccc(-c2csc(NCc3ccccc3)n2)c1	0	-30*	.	-6
CC(=O)Nc1cccc(OCCCOc2ccc([N+](=O)[O-])cc2)c1	3	3	.	-19
CCCc1cc(C(=O)N2CCCC(C(=O)c3cccc4ccccc34)C2)n(C)n1 (stereo not drawn)	1	-9	.	-2
Cc1ccc(C)c(OCc2cc(C(=O)N3CC[C@@H]4CCCC[C@H]4C3)no2)c1	-6	15	2	-5
Cc1noc(C)c1S(=O)(=O)Nc1ccc2c(c1)CC(=O)N([C@H](C)CO)C[C@@H](C)[C@H](CN(C)S(=O)(=O)c1cccs1)O2	-2	0	0	.
COc1c(O[C@@H]2O[C@H](CO)[C@@H](O)[C@H](O)[C@H]2O)cc2c(c1OC)-c1ccc(SC)c(=O)cc1C(NC(C)=O)CC2 (stereo partly drawn)	14*	.	0	-5
C[C@@H]1CCCCO[C@H](CN(C)S(C)(=O)=O)[C@H](C)CN([C@@H](C)CO)C(=O)c2cc(NC(=O)Nc3cccc4ccccc34)ccc2O1	0	-5	8	.
CC1CCN(c2nc(-c3cccnc3)nc3scc(-c4ccccc4)c23)CC1	.	8	.	-1
O=C(CCC(=O)c1cccs1)OCC(=O)c1ccc(F)cc1	1	6	0	-10
Cc1cc2cc(CNC(=O)c3ccco3)ccc2n1C	0	0	-1	56*
CCCN(CC(=O)Nc1ccccc1C)C(=O)c1cccc(S(=O)(=O)N2CCc3ccccc3C2)c1	1	-21*	4	-7
O=C(Nc1cc(F)ccc1F)N1C[C@@H]2[C@H](c3ccccc31)[C@H](CO)N2Cc1ccncc1	-3	-43*	-7	.
Cc1cc(OCCCC(=O)Nc2cccc(-n3cnnn3)c2)ccc1Cl	-2	-34*	1	-16
COC(=O)c1sc(=S)n(Cc2ccccc2)c1C	2	-24*	-2	-4
SMILES	F508del corr	Ecoli rRNA inh	Cneo AK release	CaV13 ICDI inh
CCC(=O)Nc1nc2ccc(NC(=O)c3cc(OC)c(OC)c(OC)c3)cc2s1	1	-36*	0	3
O=C1c2ccccc2-c2ccc(C(=O)N3CCCCC3)cc21	-1	-25*	.	.
CC(=O)N1CC2(C1)[C@H](c1ccccc1)[C@H](CO)N2Cc1ccccc1F	0	2	.	.
CC(C)c1cn(CC[C@@H]2CC[C@H](NC(=O)C3CCOCC3)[C@H](CO)O2)nn1	1	3	.	.
Cc1cc(-c2ccccc2)nc(N(C)NC(=O)c2cccc(C(F)(F)F)c2)c1S(C)(=O)=O	.	.	8	.
Cc1ccc(S(=O)(=O)Nc2ccc3c(c2)CC(=O)N([C@@H](C)CO)C[C@@H](C)[C@@H](CN(C)Cc2ccc(Cl)c(Cl)c2)O3)cc1	11*	3	-7	.
COC(=O)C1CCN(C(=O)COC(=O)c2ccc(OC)c(S(=O)(=O)N3CCCc4ccccc43)c2)CC1	0	-21	.	1
Cc1cc(=O)[nH]c(N)n1	0	10	0	5
Cc1cc(/C=N/NC(=O)Cn2c3ccccc3c(=O)c3ccccc32)c(C)n1-c1ccc(Cl)cc1	.	-4	.	-1
COc1ccc(-c2nc3ccc(Br)cn3c2Cc2cccc(Cl)c2)cc1OC	-2	-27*	-5	-4
CCN(CC)c1ccc(C(=S)NC2CCCCC2)cc1	-1	-21*	-1	2
Cc1noc(C)c1S(=O)(=O)Nc1ccc2c(c1)C(=O)N([C@H](C)CO)C[C@H](C)[C@@H](CN(C)S(=O)(=O)c1ccc(F)cc1)O2	-2	-25*!	0	-2
C[C@@H]1CN([C@@H](C)CO)S(=O)(=O)c2ccc(C#Cc3ccccn3)cc2O[C@H]1CN(C)Cc1ccccc1	-1	-7	101*	.
CNC[C@@H]1OCCCC[C@@H](C)Oc2ccc(NC(=O)CCCN(C)C)cc2C(=O)N([C@H](C)CO)C[C@@H]1C	-1	1	.	.
CNc1c2cccc(C)c2nc2c(C(=O)NCCN(C)C)cccc12	19*	-41	.	-12
COc1ccc(CCN(Cc2nc3ccccc3c(=O)[nH]2)C(=O)c2ccco2)cc1	.	.	0	-4
COc1ccc2c3c(n(C)c2c1)[C@@H](CO)N(C(=O)Nc1ccc(F)cc1)CC31CCN(Cc2ccccc2F)CC1	4	-8	.	.
O=C(CNC(c1ccccc1)c1ccccc1)Nc1ccccc1Br	1	-33*	-1	-4
COCC(=O)N1C[C@H]2[C@@H](c3ccccc31)[C@@H](CO)N2Cc1ccc(OC)cc1	6	-4	44	.
COc1ccc(C2=NN(C(=O)c3ccccc3)C(c3ccc(OC)c(OC)c3)C2)c(O)c1 (stereo not drawn)	-1	-5	-1	-5
COc1ccc(C2=Nn3c(nnc3-c3ccccc3OC)SC2)cc1OCC1CC1	5	-27*	2	-5
COc1ccccc1C(=O)NC(=S)N1CCc2ccccc21	-6	-24*	.	6
CCOC(=O)[C@]12CCC=C1N(Cc1ccccc1)C(=O)[C@H](CC(=O)NCCC(C)C)C2	-1	-24*	.	-7
COC(=O)c1ccccc1OCCOCCOc1cccc2ccc(C)nc12	-2	-28*	3	7
COc1cccc(S(=O)(=O)N2C[C@H](O)COC[C@@H]3O[C@H](CC(=O)Nc4ccccc4)CC[C@H]32)c1	-2	-2	1	.
CCCOc1ccc(C(=O)CCCC(=O)c2ccc(OCCC)cc2)cc1	8.3*	1	0	-3
